Measurements reported in publication PMC3396390 (International Journal of Nanomedicine, 2012).
Values after ≈ are worked out from the molar mass of the structure shown. “Also recorded” adds a separate entry of the source.

Tests used:
[1] = In vivo imaging of DiR-loaded micelles; details: nude mice, free dye (not shown)
Method in brief: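 DiR physically entrapped in CS-SA micelles. Anesthetized nude mice were dosed via tail vein at 25 mg CS-SA/kg. Whole-body fluorescence was imaged at set time points after injection. The brain was excised 0.5 h post-injection for ex vivo fluorescence imaging, with a blank brain as negative control.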

[2] = Saturated solubility of DOX in PBS; type: physicochemical; details: phosphate-buffered saline (PBS), pH 7.2, aqueous buffer
[3] = Brain distribution of DOX after iv injection; type: in vivo; details: ICR mice, iv 2.5 mg DOX/kg

With CCCCCCCCCCCCCCCCCCN1/C(=C/C=C/C=C/C=C/C2=[N+](CCCCCCCCCCCCCCCCCC)c3ccccc3C2(C)C)C(C)(C)c2ccccc21.[I-] [DiR] the fluorescence in brain [1] was “fluorescence was not seen in brain”.

Work on COc1cccc2c1C(=O)c1c(O)c3c(c(O)c1C2=O)C[C@@](O)(C(=O)CO)C[C@@H]3O[C@H]1C[C@H](N)[C@H](O)[C@H](C)O1 [DOX, Doxorubicin] yielded a solubility [2] of 76 µg/mL (≈ 140 µM).

For COc1cccc2c1C(=O)c1c(O)c3c(c(O)c1C2=O)C[C@@](O)(C(=O)CO)C[C@@H]3O[C@H]1C[C@H](N)[C@H](O)[C@H](C)O1.Cl [DOX · HCl, DOX hydrochloride], the “drug detection in brain” value [3] was “not detected in brain; also recorded: no drug signal was detected in brain”.
